Results from ChEMBL document CHEMBL1121364, “Nucleoside conjugates as potential antitumor agents. 3. Synthesis and antitumor activity of 1-(beta-D-arabinofuranosyl)cytosine conjugates of corticosteroids” (1980).

How the values were obtained:
L1210 [1] = assay: Antitumor activity in the mice with intraperitoneal implanted L1210 lymphoid leukemia at the dose of 17.7 and 27.7 mg/kg/day x 5 was determined as mean survival of treated group compared to untreated; 10.5/9.5; format: functional, Mus musculus
How it was run: (§1)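 C3D2F1/J female mice (C3H/HeJ female × DBA/2J male), groups of six to eight, average weight 25 g. Inoculated ip with 1 × 10^6 L1210 ascites cells taken from DBA/2Ha donor mice bearing 3-5 day old tumors. Compounds were dissolved in 0.154 N NaOH, neutralized with 0.154 N HCl (final 0.9% NaCl), and given ip daily for 5 days from 24 h post-implant. Median survival T/C; ILS = (T/C − 1) × 100; 30-day survivors counted.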

L1210 [2] = assay: Antitumor activity in mice with intraperitoneal implanted L1210 lymphoid leukemia at the dose 9.2 and 14.5 mg/kg/day x 5 was determined as weight change (g/mouse) on 8th day; format: functional
How it was run: (§2)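 Female C3D2F1/J mice (C3H/HeJ × DBA/2J), groups of six to eight, average weight 25 g. Each mouse got 1 × 10^6 L1210 ascites cells ip, taken from DBA/2Ha donor mice bearing 3-5 day tumors. Compound was dissolved in 0.154 N NaOH and neutralized with 0.154 N HCl (final 0.9% NaCl). Dosed ip daily ×5, starting 24 h after implant. Recorded body weight change on day 8, survival range, median survival and 30-day survivors. ILS = (T/C − 1) × 100.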

L1210 [3] = assay: Antitumor activity in mice with intraperitoneal implanted L1210 lymphoid leukemia at the dose 17.7 and 27.7 mg/kg/day x 5 was determined as weight change (g/mouse) on 8th day; format: functional; how it was run: as §2
L1210 [4] = assay: Antitumor activity in the mice with intraperitoneal implanted L1210 lymphoid leukemia at the dose of 9.2 and 14.5 mg/kg/day x 5 was determined as mean survival of treated group compared to untreated; 12/11; format: functional, Mus musculus
L1210 [5] = assay: Antitumor activity in the mice with intraperitoneal implanted L1210 lymphoid leukemia at the dose 17.7 and 27.7 mg/kg/day x 5 was determined and number of animals survived on 30 th day were reported; 0/8; format: functional, Mus musculus; how it was run: as §2
L1210 [6] = assay: Antitumor activity in the mice with intraperitoneal implanted L1210 lymphoid leukemia at the dose 9.2 and 14.5 mg/kg/day x 5 was determined as percentage increase in the life span as compared with control tumor bearers; format: functional, Mus musculus; how it was run: as §1
L1210 [7] = assay: Antitumor activity in the mice with intraperitoneal implanted L1210 lymphoid leukemia at the dose 17.7 and 27.7 mg/kg/day x 5 was determined as Survival time in days; Range is 7-17 days; format: functional, Mus musculus; how it was run: as §2
L1210 [8] = assay: Antitumor activity in the mice with intraperitoneal implanted L1210 lymphoid leukemia at the dose 9.2 and 14.5 mg/kg/day x 5 was determined as Survival time in days; Range is 12-16 days; format: functional, Mus musculus; how it was run: as §1
L1210 [9] = assay: Antitumor activity in the mice with intraperitoneal implanted L1210 lymphoid leukemia at the dose 17.7 and 27.7 mg/kg/day x 5 was determined as percentage increase in the life span as compared with control tumor bearers; format: functional, Mus musculus; how it was run: as §2
L1210 [10] = assay: Antitumor activity in the mice with intraperitoneal implanted L1210 lymphoid leukemia at the dose 9.2 and 14.5 mg/kg/day x 5 was determined and number of animals survived on 30 th day were reported; 0/6; format: functional, Mus musculus; how it was run: as §1
L1210 [11] = assay: Antitumor activity in the mice with intraperitoneal implanted L1210 lymphoid leukemia at the dose of 75 mg/kg/day x 5 was determined as mean survival of treated group compared to untreated; 18.5/9.5; format: functional, Mus musculus
L1210 [12] = assay: Antitumor activity in the mice with intraperitoneal implanted L1210 lymphoid leukemia at the dose of 50 mg/kg/day x 5 was determined as mean survival of treated group compared to untreated; 19/8; format: functional, Mus musculus; how it was run: as §1
L1210 [13] = assay: Antitumor activity in the mice with intraperitoneal implanted L1210 lymphoid leukemia at the dose of 25 mg/kg/day x 5 was determined as mean survival of treated group compared to untreated; 16/8.5; format: functional, Mus musculus; how it was run: as §1
L1210 [14] = assay: Antitumor activity in mice with intraperitoneal implanted L1210 lymphoid leukemia at the dose 75 mg/kg/day x 5 was determined as weight change (g/mouse) on 8th day; format: functional
How it was run: (§3)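 C3D2F1/J female mice (C3H/HeJ × DBA/2J), groups of six to eight, average 25 g, inoculated ip with 1 × 10^6 L1210 ascites cells taken from DBA/2Ha donor mice carrying 3-5 day tumors. Compound dissolved in 0.154 N NaOH, then neutralized with 0.154 N HCl to give 0.9% NaCl. Given ip daily for 5 consecutive days starting 24 h after implantation. Body weight change per mouse recorded on day 8.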

L1210 [15] = assay: In Vitro evaluation for the antiproliferative activity by observing the growth inhibition of L1210 lymphoid leukemia cells in culture at 72 hour; format: functional, Mus musculus
How it was run: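 Growth of L1210 lymphoid leukemia cells in culture measured by Trypan blue exclusion of viable cells after 72 h of drug exposure. ED50 is the concentration giving 50% growth inhibition. In some runs the compound was first preincubated in medium at 37 °C for 24 or 48 h before the assay.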

L1210 [16] = assay: Antitumor activity in mice with intraperitoneal implanted L1210 lymphoid leukemia at the dose 25 mg/kg/day x 5 was determined as weight change (g/mouse) on 8th day; format: functional; how it was run: as §3
L1210 [17] = assay: Antitumor activity in mice with intraperitoneal implanted L1210 lymphoid leukemia at the dose 50 mg/kg/day x 5 was determined as weight change (g/mouse) on 8th day; format: functional; how it was run: as §3
L1210 [18] = assay: Antitumor activity in the mice with intraperitoneal implanted L1210 lymphoid leukemia at the dose 25 mg/kg/day x 5 was determined and number of animals survived on 30 th day were reported; 0/8; format: functional, Mus musculus; how it was run: as §2
L1210 [19] = assay: Antitumor activity in the mice with intraperitoneal implanted L1210 lymphoid leukemia at the dose 50 mg/kg/day x 5 was determined as Survival time in days; Range is 17-24 days; format: functional, Mus musculus; how it was run: as §2
L1210 [20] = assay: Antitumor activity in the mice with intraperitoneal implanted L1210 lymphoid leukemia at the dose 50 mg/kg/day x 5 was determined and number of animals survived on 30 th day were reported; 0/8; format: functional, Mus musculus; how it was run: as §2
L1210 [21] = assay: Antitumor activity in the mice with intraperitoneal implanted L1210 lymphoid leukemia at the dose 75 mg/kg/day x 5 was determined and number of animals survived on 30 th day were reported; 1/8; format: functional, Mus musculus; how it was run: as §1
L1210 [22] = assay: Antitumor activity in the mice with intraperitoneal implanted L1210 lymphoid leukemia at the dose 50 mg/kg/day x 5 was determined as percentage increase in the life span as compared with control tumor bearers; format: functional; conditions: Mus musculus, L1210, ip; how it was run: as §1
L1210 [23] = assay: Antitumor activity in the mice with intraperitoneal implanted L1210 lymphoid leukemia at the dose 75 mg/kg/day x 5 was determined as percentage increase in the life span as compared with control tumor bearers; format: functional; conditions: Mus musculus, L1210, ip; how it was run: as §1
L1210 [24] = assay: Antitumor activity in the mice with intraperitoneal implanted L1210 lymphoid leukemia at the dose 25 mg/kg/day x 5 was determined as Survival time in days; Range is 8-21 days; format: functional, Mus musculus; how it was run: as §2
L1210 [25] = assay: Antitumor activity in the mice with intraperitoneal implanted L1210 lymphoid leukemia at the dose 25 mg/kg/day x 5 was determined as percentage increase in the life span as compared with control tumor bearers; format: functional; conditions: Mus musculus, L1210, ip; how it was run: as §2
L1210 [26] = assay: Antitumor activity in the mice with intraperitoneal implanted L1210 lymphoid leukemia at the dose 75 mg/kg/day x 5 was determined as Survival time in days; Range is 14- >45 days; format: functional, Mus musculus; how it was run: as §1
L1210 [27] = assay: Antitumor activity in the mice with intraperitoneal implanted L1210 lymphoid leukemia at the dose of 75 mg/kg/day x 5 was determined as mean survival of treated group compared to untreated; 18/9.5; format: functional, Mus musculus
L1210 [28] = assay: Antitumor activity in the mice with intraperitoneal implanted L1210 lymphoid leukemia at the dose of 50 mg/kg/day x 5 was determined as mean survival of treated group compared to untreated; 20.5/8; format: functional, Mus musculus
L1210 [29] = assay: Antitumor activity in the mice with intraperitoneal implanted L1210 lymphoid leukemia at the dose 25 mg/kg/day x 5 was determined and number of animals survived on 30 th day were reported; 1/8; format: functional, Mus musculus; how it was run: as §2
L1210 [30] = assay: Antitumor activity in the mice with intraperitoneal implanted L1210 lymphoid leukemia at the dose 50 mg/kg/day x 5 was determined as Survival time in days; Range is 14-24 days; format: functional, Mus musculus; how it was run: as §2
L1210 [31] = assay: Antitumor activity in the mice with intraperitoneal implanted L1210 lymphoid leukemia at the dose 75 mg/kg/day x 5 was determined as Survival time in days; Range is 15-37 days; format: functional, Mus musculus; how it was run: as §1
L1210 [32] = assay: Antitumor activity in the mice with intraperitoneal implanted L1210 lymphoid leukemia at the dose 25 mg/kg/day x 5 was determined as Survival time in days; Range is 13- >45 days; format: functional, Mus musculus; how it was run: as §2
L1210 [33] = assay: Antitumor activity in the mice with intraperitoneal implanted L1210 lymphoid leukemia at the dose of 25 mg/kg/day x 5 was determined as mean survival of treated group compared to untreated; 17.5/9.5; format: functional, Mus musculus; how it was run: as §1

C[C@]12CCC(=O)C=C1CC[C@H]1[C@@H]3CC[C@](O)(C(=O)CO)[C@@]3(C)C[C@H](O)[C@@]12F.Nc1ccn([C@@H]2O[C@H](CO)[C@@H](O)[C@@H]2O)c(=O)n1
T/C (L1210 [1]): 10.5 | Weight change (L1210 [2]): -4.47 g mouse-1 | Weight change (L1210 [3]): -3.48 g mouse-1 | T/C (L1210 [4]): 12 | Survivors (L1210 [5]): 0 | ILS (L1210 [6]): 9% | Survival time (L1210 [7]): 7 days | Survival time (L1210 [8]): 12 days | ILS (L1210 [9]): 11% | Survivors (L1210 [10]): 0

C[C@]12CC[C@H]3[C@@H](CCC4=CC(=O)CC[C@@]43C)[C@@H]1CC[C@@H]2C(=O)COP(=O)(O)OC[C@H]1O[C@@H](n2ccc(N)nc2=O)[C@@H](O)[C@@H]1O
T/C (L1210 [11]): 18.5 | T/C (L1210 [12]): 19 | T/C (L1210 [13]): 16 | Weight change (L1210 [14]): -0.09 g mouse-1 | ED 50 (L1210 [15]): 50 nM | Weight change (L1210 [16]): -0.54 g mouse-1 | Weight change (L1210 [17]): -0.94 g mouse-1 | Survivors (L1210 [18]): 0 | Survival time (L1210 [19]): 17 days | Survivors (L1210 [20]): 0 | Survivors (L1210 [21]): 1 | ILS at 50 mg/kg/day (L1210 [22]): 138% | ILS at 75 mg/kg/day (L1210 [23]): 95% | Survival time (L1210 [24]): 8 days | ILS at 25 mg/kg/day (L1210 [25]): 88% | Survival time (L1210 [26]): 14 days

C[C@H]1C[C@@H]2[C@H]([C@@H](O)C[C@@]3(C)[C@H]2CC[C@]3(O)C(=O)COP(=O)(O)OC[C@H]2O[C@@H](n3ccc(N)nc3=O)[C@@H](O)[C@@H]2O)[C@@]2(C)C=CC(=O)C=C12
T/C (L1210 [27]): 18 | T/C (L1210 [28]): 20.5 | Weight change (L1210 [14]): -1.07 g mouse-1 | ED 50 (L1210 [15]): 450 nM | Weight change (L1210 [16]): 2 g mouse-1 | Weight change (L1210 [17]): -1.08 g mouse-1 | Survivors (L1210 [29]): 1 | Survival time (L1210 [30]): 14 days | Survivors (L1210 [20]): 0 | Survivors (L1210 [21]): 1 | ILS at 50 mg/kg/day (L1210 [22]): 156% | ILS at 75 mg/kg/day (L1210 [23]): 90% | Survival time (L1210 [31]): 15 days | Survival time (L1210 [32]): 13 days | ILS at 25 mg/kg/day (L1210 [25]): 84% | T/C (L1210 [33]): 17.5
